Laboratory results published in ChEMBL document CHEMBL1124192, “Cyclopentenylcytosine. A carbocyclic nucleoside with antitumor and antiviral properties” (J Med Chem, 1988).
In brackets after ≈: the same amount, converted by molar mass. Several values for one entry are separate records, joined by “and”; a condition that tells them apart may be missing. Identical values can stand only once.

Columns and labels:
Cytomegalovirus [1] = assay: Log value for antiviral activity against Cytomegalovirus (AD169) from MRC5 diploid human embryonic lung cells at 0.1 ug/mL; assay type: functional
In short: (§1)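 CMV AD169 yield reduction in MRC5 cells. Subconfluent monolayers infected at MOI 0.2 PFU/cell for 1.5 h at 37 °C, rinsed, then fed drug in MEM + 2% FBS, in duplicate. Drug refed on day 3, cultures harvested on day 6 by freeze-thaw and pooled. Yield titrated by plaque assay under 0.25% agarose overlay for 5–6 days, then formalin-fixed and methylene blue-stained for plaque counts.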

Cytomegalovirus [2] = assay: Log value for antiviral activity against Cytomegalovirus (AD169) from MRC5 diploid human embryonic lung cells at 10 ug/mL; assay type: functional; in short: as §1
Cytomegalovirus [3] = assay: Log value for antiviral activity against Cytomegalovirus (AD169) from MRC5 diploid human embryonic lung cells at 1 ug/mL; assay type: functional; in short: as §1
Cytomegalovirus [4] = assay: Log value for antiviral activity against Cytomegalovirus (AD169) from MRC5 diploid human embryonic lung cells at 3.2 ug/mL; assay type: functional; in short: as §1
Cytomegalovirus [5] = assay: Log value for antiviral activity against Cytomegalovirus (AD169) from MRC5 diploid human embryonic lung cells at 320 ug/mL; assay type: functional; in short: as §1
Cytomegalovirus [6] = assay: Log value for antiviral activity against Cytomegalovirus (AD169) from MRC5 diploid human embryonic lung cells at 32 ug/mL; assay type: functional; in short: as §1
[7] = test system: unidentified influenza virus; assay: Inhibitory dose of compound required to inhibit cytopathogenic effects of influenza virus with A2/Aichi/2/68 strain in MDCK cells; assay type: functional; conditions: read-out: ID50 (the source's name)
[8] = test system: unidentified influenza virus; assay: Tested for inhibition of virus-induced cytopathogenic effect and cytotoxicity of compound against influenza virus with A2/Aichi/2/68 strain in MDCK cell; assay type: functional
[9] = test system: Japanese encephalitis virus; assay: Tested for inhibition of virus-induced cytopathogenic effect and cytotoxicity of compound against Japanese encephalitis virus with […] strain in vero cell; assay type: functional
L1210 [10] = assay: Compound was tested for antitumor activity against L1210 leukemia in mouse at dose 1 mg/kg administered subcutaneously in experiment 2; assay type: functional; conditions: L1210, sc, route subcutaneous
In short: (§2)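 Mice bearing L1210, L1210/ara-C, P388 or P388/ara-C leukaemia. Tumour implanted at the site each line names: ip, sc or ic. Drug given ip in physiologic saline on a QD1-9 schedule, at several dose levels per experiment. Life-span runs ended on day 30. Read-out is median % increase in life span versus tumoured untreated controls, with long-term survivors included.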

L1210 [11] = assay: (§3) Log cell kill at the end of treatment at dose 1 mg/kg administered intraperitoneally; assay type: functional, Mus musculus; conditions: route intraperitoneal
P388 [12] = assay: as §3; assay type: functional, Mus musculus; conditions: route intraperitoneal
L1210 [13] = assay: Compound was tested for antitumor activity against L1210/ara-C leukemia in mouse at dose 1.5 mg/kg administered intraperitoneally; assay type: functional; conditions: L1210, ip, route intraperitoneal; in short: as §2
L1210 [14] = assay: Compound was tested for antitumor activity against L1210/ara-C leukemia in mouse at dose 1 mg/kg administered intraperitoneally; assay type: functional; conditions: L1210, ip, route intraperitoneal; in short: as §2
L1210 [15] = assay: Median percent increase in life span of tumored, treated mice relative to tumored, untreated controls after intraperitoneal dose 4 mg/kg daily (every 4th day); assay type: functional; conditions: Mus musculus, L1210, ip
[16] = test system: Japanese encephalitis virus; assay: Inhibitory dose of compound required to inhibit cytopathogenic effects of Japanese encephalitis virus with […] strain in vero cells; assay type: functional; conditions: read-out: ID50 (the source's name)
L1210 [17] = assay: Compound was tested for antitumor activity against L1210 leukemia in mouse at dose 1 mg/kg administered intraperitoneally in experiment 2; assay type: functional; conditions: L1210, ip, route intraperitoneal; in short: as §2
M5076 = assay: Log cell kill at the end of treatment at dose 0.5 mg/kg administered intraperitoneally; assay type: functional, Mus musculus; conditions: route intraperitoneal
L1210 [18] = assay: Compound was tested for antitumor activity against L1210 leukemia in mouse at dose 1.5 mg/kg administered intracerebrally in experiment 1; assay type: functional; conditions: L1210, central; in short: as §2
L1210 [19] = assay: Compound was tested for antitumor activity against L1210 leukemia in mouse at dose 1 mg/kg administered intraperitoneally in experiment 1; assay type: functional; conditions: L1210, ip, route intraperitoneal; in short: as §2
Mus musculus [20] = assay: Compound was tested for antitumor activity against human A549 lung tumor xenografts in athymic mice at dose 2 mg/kg administered subrenal capsule in experiment 2; assay type: functional
Mus musculus [21] = assay: Compound was tested for antitumor activity against human LOX melanoma tumor xenografts in athymic mice at dose 1.5 mg/kg administered intraperitoneally in experiment 2; assay type: functional; conditions: ip, route intraperitoneal
In short: (§4)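 Athymic mice carrying human LOX melanoma. Drug given ip in saline on a QD1-9 schedule, at several dose levels. Life-span experiment ended on day 30. Read-out is % increase in life span versus untreated tumoured controls, with long-term survivors included.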

Mus musculus [22] = assay: Compound was tested for antitumor activity against human LOX melanoma tumor xenografts in athymic mice at dose 1 mg/kg administered intraperitoneally in experiment 1; assay type: functional; conditions: ip, route intraperitoneal; in short: as §4
P388 [23] = assay: Number of 30-day survivors out of 6 mice at dose 1.5 mg/kg administered intraperitoneally; assay type: functional, Mus musculus; conditions: route intraperitoneal
P388 [24] = assay: Compound was tested for antitumor activity against P388 leukemia in mouse at dose 1.5 mg/kg administered intraperitoneally in experiment 2; assay type: functional; conditions: P388, ip, route intraperitoneal; in short: as §2
P388 [25] = assay: Compound was tested for antitumor activity against P388 leukemia in mouse at dose 1 mg/kg administered intraperitoneally in experiment 1; assay type: functional; conditions: P388, ip, route intraperitoneal; in short: as §2
Punta Toro virus = assay: Inhibitory dose of compound required to inhibit cytopathogenic effects of Punta toro virus with adames strain in vero cells; assay type: functional; conditions: read-out: ID50 (the source's name)
[26] = test system: Vesicular stomatitis virus; assay: Inhibitory dose of compound required to inhibit cytopathogenic effects of vesicular stomatitis RNA virus with indiana strain in L929 cells; assay type: functional
Yellow fever virus = assay: Tested for inhibition of virus-induced cytopathogenic effect and cytotoxicity of compound against yellow fever virus with asibi strain vero cell; assay type: functional
Vero [27] = assay: Cytotoxicity of compound was determined by reduction in number of viable vero monolayer cells after treatment with 0.01 ug/mL for 4 days; assay type: functional, Chlorocebus sabaeus
In short: (§5)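 Vero monolayers in duplicate cultures, exposed to each drug concentration in medium at 37 °C in a CO2 incubator for 4 days. Viable cells counted by trypan blue exclusion, and % reduction calculated against untreated control cultures.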

Vero [28] = assay: Cytotoxicity of compound was determined by reduction in number of viable vero monolayer cells after treatment with 0.032 ug/mL for 4 days; assay type: functional, Chlorocebus sabaeus; in short: as §5
Vero [29] = assay: Cytotoxicity of compound was determined by reduction in number of viable vero monolayer cells after treatment with 10 ug/mL for 4 days; assay type: functional, Chlorocebus sabaeus; in short: as §5
Vero [30] = assay: Cytotoxicity of compound was determined by reduction in number of viable vero monolayer cells after treatment with 320 ug/mL for 4 days; assay type: functional, Chlorocebus sabaeus; in short: as §5
Human alphaherpesvirus 3 [31] = assay: Compound was tested for antiviral activity against Varicella-Zoster from human diploid foreskin cells in mono layer culture at 0.01 ug/ml; assay type: functional
In short: (§6)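 VZV isolate DM625 on Huf cells (human diploid foreskin monolayers). Inoculum was left on after 1 h adsorption at 37 °C. Drug overlay in MEM + 2% FBS without agarose, refed with fresh drug at 72 h, in 2% CO2. Cells fixed in 10% formalin and stained with methylene blue; plaques counted day 6. % plaque reduction versus untreated virus controls, triplicates.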

Human alphaherpesvirus 3 [32] = assay: Compound was tested for antiviral activity against Varicella-Zoster from human diploid foreskin cells in mono layer culture at 100 ug/ml; assay type: functional; in short: as §6
[33] = Ratio of minimum drug concentration to ID50 of the compound (Indiana strain); assay type: ADME
L1210 [34] = assay: Compound was tested for antitumor activity against L1210 leukemia in mouse at dose 1 mg/kg administered intracerebrally in experiment 2; assay type: functional; conditions: L1210, central; in short: as §2
Human alphaherpesvirus 3 [35] = assay: Compound was tested for antiviral activity against Varicella-Zoster from human diploid foreskin cells in mono layer culture at 0.32 ug/ml; assay type: functional; in short: as §6

For Nc1ccn([C@@H]2C=C(CO)[C@@H](O)[C@H]2O)c(=O)n1, the “Reduction in virus yield” value (Cytomegalovirus [1]) was 0.8 pfu/ml, the “Reduction in virus yield” value (Cytomegalovirus [2]) was 1.9 pfu/ml and the “Reduction in virus yield” value (Cytomegalovirus [3]) was 1.4 pfu/ml. The “Reduction in virus yield” value (Cytomegalovirus [4]) was 1.5 pfu/ml, the “Reduction in virus yield” value (Cytomegalovirus [5]) was 5.3 pfu/ml and the “Reduction in virus yield” value (Cytomegalovirus [6]) was 2 pfu/ml. The IC50 [7] was 18.2 µg/mL (≈ 76.1 µM), the Virus rating [8] was 2.4 and the Virus rating [9] was 2.4. For the same molecule, the ILS at 1 mg/kg (L1210 [10]) was 83%, the LCK (L1210 [11]) was >6 and >5.8 and the LCK (P388 [12]) was 0.9. For the same molecule, the ILS at 1.5 mg/kg (L1210 [13]) was > 650%, the ILS at 1 mg/kg (L1210 [14]) was > 650% and the ILS at 4 mg/kg (L1210 [15]) was 91%. The IC50 [16] was 0.1 µg/mL (≈ 0.418 µM), the ILS at 1 mg/kg (L1210 [17]) was 201% and the LCK (M5076) was -2. For the same molecule, the ILS at 1.5 mg/kg (L1210 [18]) was 45%, the ILS at 1 mg/kg (L1210 [19]) was 212% and the ILS at 2 mg/kg (Mus musculus [20]) was 92%. The ILS at 1.5 mg/kg (Mus musculus [21]) was 80%, the ILS at 1 mg/kg (Mus musculus [22]) was 119% and the No. of survivors (P388 [23]) was 3. For the same molecule, the ILS at 1.5 mg/kg (P388 [24]) was 69%, the ILS at 1 mg/kg (P388 [25]) was 88% and the IC50 (Punta Toro virus) was 1.01 µg/mL (≈ 4.22 µM). For the same molecule, the ID50 [26] was 0.57 µg/mL and 0.25 µg/mL, the Virus rating (Yellow fever virus) was 0.9 and the Reduction (Vero [27]) was 0%. The Reduction (Vero [28]) was 3%, the Reduction (Vero [29]) was 64% and the Reduction (Vero [30]) was 67%. The Plaque reduction (Human alphaherpesvirus 3 [31]) was 0%, the Plaque reduction (Human alphaherpesvirus 3 [32]) was 41% and the Therapeutic index [33] was 0.4. The selectivity ratio ([33]; read-out: Therapeutic index) was 0.6, the ILS at 1 mg/kg (L1210 [34]) was 42% and the Plaque reduction (Human alphaherpesvirus 3 [35]) was 33%.
